Results on two compounds are retold here after ChEMBL document CHEMBL2331336, “Discovery and structure-activity relationship of 1,3-cyclohexyl amide derivatives as novel mGluR5 negative allosteric modulators” (Bioorg Med Chem Lett, 2013).

In general, logD refers to the decadic logarithm of the distribution of all forms, ionised or not, between an organic phase and buffer at a given pH. The IC50 is the concentration needed to halve the response being measured. By AUC is commonly meant the area under the concentration-time curve, a measure of exposure. Broadly, the Tmax is the time from dosing to the highest level. In general, EC50 refers to the concentration that produces a half-maximal response. The term bioavailability denotes dose-corrected exposure relative to a reference, in per cent. Usually half-life stands for how long it takes for the measured level to halve. A word on the Ki: it is a dissociation constant, usually derived from enzyme kinetics or from competition with a known ligand. As usually defined, the Cmax is the highest concentration seen after dosing.

≈ marks a conversion by molar mass, not a printed value.

Data set [1] is described as follows: Volume of distribution at steady state in Sprague-Dawley rat at 1 mg/kg, iv or 2 mg/kg, po. It is filed as ADME, organism-based. Particulars: in vivo, read-out: Vdss. Summed up: (§1)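 Sprague-Dawley rats (n = 2) dosed in a cross-over design with a 24 h washout: 1 mg/kg IV and 2 mg/kg PO in 20% hydroxypropyl-β-cyclodextrin in water. Rat hepatic blood flow was taken as 20 mL/min.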

Data set [2] is described as follows: Partition co-efficient, log D at pH 7.4 of the compound by shake flask method. Particulars: buffer. It is filed as physicochemical.
The nature of data set [3]: Ratio of drug uptake in brain to plasma of CD-1 mouse at 10 mg/kg, sc at 1 hr. It is filed as ADME, organism-based. Further details: dose 10 mg/kg, route subcutaneous. The settings on record: read-out: BPR. In short, it runs like this: (§2)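 CD-1 mice (n = 2), 10 mg/kg SC in 20% hydroxypropyl-β-cyclodextrin in water. Brain and plasma sampled at 1 h; averages reported. Quantification limits were 2 ng/g for brain and 2 ng/mL for plasma. Kupp is the ratio of unbound brain to unbound plasma concentration.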

In data set [4] the test system is Rattus norvegicus. Kind of data set: Plasma clearance in Sprague-Dawley rat at 1 mg/kg, iv or 2 mg/kg, po relative to hepatic blood flow. It is filed as ADME, organism-based. The settings on record: in vivo. In short, it runs like this:
as §1

The nature of data set [5]: Plasma clearance in Sprague-Dawley rat at 1 mg/kg, iv or 2 mg/kg, po. It is filed as ADME, organism-based. Summed up:
as §1

Data set [6] in a line: Plasma concentration in CD-1 mouse at 10 mg/kg, sc at 1 hr. Format: ADME, organism-based. Further details: dose 10 mg/kg, route subcutaneous. In short, it runs like this:
as §2

A further data set deals with Liver. Kind of data set: Intrinsic clearance in mouse liver microsomes. It is filed as ADME, Microsome. (Microsomes from liver hold many membrane-bound enzymes, among them those of drug oxidation.)
Data set [7] deals with T1, Metabotropic glutamate receptor 1 (Rattus norvegicus, UniProt P23385). Kind of data set: Antagonist activity at rat mGluR1 expressed in HEK293 cells assessed as inhibition of Ca2+ mobilization by FLIPR assay. Format: functional, cell-based. In short, it runs like this: (§3)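 Rat mGluR1 stably in HEK293 cells (1.5% calf serum medium), seeded 24 h earlier, Fluo-4 loaded 1 h at 37 °C in HBSS/HEPES pH 7.4 with probenecid. Curves fitted with Hill equation.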
T1 sequence (P23385 whole entry): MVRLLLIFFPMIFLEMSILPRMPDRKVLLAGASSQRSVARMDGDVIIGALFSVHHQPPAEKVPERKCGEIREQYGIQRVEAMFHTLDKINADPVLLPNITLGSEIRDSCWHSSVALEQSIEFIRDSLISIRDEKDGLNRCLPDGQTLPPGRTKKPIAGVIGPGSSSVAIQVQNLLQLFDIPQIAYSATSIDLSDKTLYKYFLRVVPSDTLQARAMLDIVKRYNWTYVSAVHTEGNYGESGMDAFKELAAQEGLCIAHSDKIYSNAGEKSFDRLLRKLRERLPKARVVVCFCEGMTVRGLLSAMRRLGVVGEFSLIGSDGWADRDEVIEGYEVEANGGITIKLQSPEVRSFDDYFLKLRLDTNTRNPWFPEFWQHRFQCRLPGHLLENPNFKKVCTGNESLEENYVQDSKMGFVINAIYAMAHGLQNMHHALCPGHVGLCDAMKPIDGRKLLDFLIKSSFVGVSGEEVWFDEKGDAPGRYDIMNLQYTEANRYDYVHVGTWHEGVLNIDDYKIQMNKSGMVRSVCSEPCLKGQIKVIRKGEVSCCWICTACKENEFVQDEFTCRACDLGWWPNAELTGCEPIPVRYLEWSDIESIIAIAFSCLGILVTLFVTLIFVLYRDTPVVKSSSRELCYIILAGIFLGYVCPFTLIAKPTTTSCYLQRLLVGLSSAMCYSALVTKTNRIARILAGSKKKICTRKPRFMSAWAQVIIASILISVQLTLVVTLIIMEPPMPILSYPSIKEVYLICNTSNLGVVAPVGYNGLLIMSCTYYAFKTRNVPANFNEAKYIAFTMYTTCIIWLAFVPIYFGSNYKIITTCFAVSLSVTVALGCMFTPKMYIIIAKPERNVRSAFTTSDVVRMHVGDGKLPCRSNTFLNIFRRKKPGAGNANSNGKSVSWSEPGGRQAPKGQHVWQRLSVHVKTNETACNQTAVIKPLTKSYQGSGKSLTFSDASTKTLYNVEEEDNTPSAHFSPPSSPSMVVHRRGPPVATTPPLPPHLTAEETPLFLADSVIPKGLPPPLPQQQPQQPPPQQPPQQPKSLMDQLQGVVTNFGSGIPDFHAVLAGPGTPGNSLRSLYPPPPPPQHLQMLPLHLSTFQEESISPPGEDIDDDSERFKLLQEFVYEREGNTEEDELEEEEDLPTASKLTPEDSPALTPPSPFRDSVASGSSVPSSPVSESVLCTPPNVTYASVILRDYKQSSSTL
A general note: Calcium flux is commonly read through the fluorescence of an indicator in the cells.

Data set [8] in a line: Drug uptake in CD-1 mouse brain at 10 mg/kg, sc at 1 hr. Format: ADME, organism-based. Further details: dose 10 mg/kg, route subcutaneous. Particulars: read-out: Drug uptake. Summed up: as §2
Data set [9] concerns Plasma. Kind of data set: Fraction unbound in mouse plasma. Format: ADME, cell-free.
For data set [10], the system named is Rattus norvegicus. Kind of data set: AUC ( 0 to infinity) in Sprague-Dawley rat at 1 mg/kg, iv. It is filed as ADME, organism-based, Plasma. Further details: time infinity, dose 1 mg/kg, route intravenous. Particulars: in vivo. In short, it runs like this:
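Sprague-Dawley rats (n = 2), cross-over design with 24 h washout between routes; 1 mg/kg iv in 20% hydroxypropyl-β-cyclodextrin in water; plasma AUC0-inf derived from concentration–time profile.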

Data set [11] can be described thus: Plasma protein binding in human. Format: ADME, cell-free. Particulars: read-out: PPB (converted).
Data set [12] in a line: Fraction unbound in mouse brain. It is filed as ADME, tissue-based.
A short description of data set [13]: Ratio of fraction unbound in brain to plasma of CD-1 mouse brain at 10 mg/kg, sc at 1 hr. Particulars: in vivo. It is filed as ADME, organism-based. Further details: dose 10 mg/kg, route subcutaneous. Summed up: as §2
The nature of data set [14]: Tmax in Sprague-Dawley rat at 1 mg/kg, iv or 2 mg/kg, po. Format: ADME, organism-based. The settings on record: in vivo. Summed up:
as §1

The nature of data set [15]: Kinetic solubility of the compound in potassium phosphate buffer after 4 hrs. Format: physicochemical. The settings on record: read-out: Kinetic_solubility. Summed up: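 Kinetic solubility: compound from 10 mM DMSO stock diluted into 25 mM potassium phosphate buffer and shaken 4 h. Supernatant analyzed by UPLC with PDA detection at 254 nm.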
For data set [16], the target named is T2, Metabotropic glutamate receptor 5 (Homo sapiens, UniProt P41594). The data set is described as follows: Antagonist activity at human mGluR5 expressed in HEK293 cells assessed as inhibition of Ca2+ mobilization by FLIPR assay. Format: functional, cell-based.
T2 sequence (P41594 whole entry): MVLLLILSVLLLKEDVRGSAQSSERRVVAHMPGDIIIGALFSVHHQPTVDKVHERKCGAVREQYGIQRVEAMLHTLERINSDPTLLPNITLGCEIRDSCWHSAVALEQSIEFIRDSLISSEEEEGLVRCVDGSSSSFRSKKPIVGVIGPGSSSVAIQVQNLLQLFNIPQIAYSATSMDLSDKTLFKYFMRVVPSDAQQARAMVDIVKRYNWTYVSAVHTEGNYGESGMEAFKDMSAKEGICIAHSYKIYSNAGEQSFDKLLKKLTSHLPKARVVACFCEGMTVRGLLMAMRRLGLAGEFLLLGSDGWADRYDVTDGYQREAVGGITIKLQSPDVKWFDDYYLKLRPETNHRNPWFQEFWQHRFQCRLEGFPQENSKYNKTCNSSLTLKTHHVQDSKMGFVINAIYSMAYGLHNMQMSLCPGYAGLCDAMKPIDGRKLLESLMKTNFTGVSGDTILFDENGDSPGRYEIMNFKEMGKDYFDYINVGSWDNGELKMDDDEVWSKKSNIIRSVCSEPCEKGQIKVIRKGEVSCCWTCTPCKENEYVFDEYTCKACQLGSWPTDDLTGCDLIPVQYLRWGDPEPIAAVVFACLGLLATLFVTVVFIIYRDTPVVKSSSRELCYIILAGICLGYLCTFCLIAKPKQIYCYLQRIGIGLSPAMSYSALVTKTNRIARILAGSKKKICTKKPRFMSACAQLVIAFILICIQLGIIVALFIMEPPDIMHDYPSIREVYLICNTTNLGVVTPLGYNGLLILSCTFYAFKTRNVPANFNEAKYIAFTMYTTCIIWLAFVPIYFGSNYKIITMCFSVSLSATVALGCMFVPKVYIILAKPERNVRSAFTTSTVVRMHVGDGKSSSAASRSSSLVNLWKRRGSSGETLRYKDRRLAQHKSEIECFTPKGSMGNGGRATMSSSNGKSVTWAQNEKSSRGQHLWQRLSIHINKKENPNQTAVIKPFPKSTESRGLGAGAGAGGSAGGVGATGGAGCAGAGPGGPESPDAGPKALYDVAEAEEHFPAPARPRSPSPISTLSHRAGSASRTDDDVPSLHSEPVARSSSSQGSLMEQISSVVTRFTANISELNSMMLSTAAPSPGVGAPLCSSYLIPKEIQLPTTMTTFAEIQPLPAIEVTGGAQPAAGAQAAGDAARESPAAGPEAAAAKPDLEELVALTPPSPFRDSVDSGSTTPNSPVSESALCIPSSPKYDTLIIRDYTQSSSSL
The target of data set [17] is T1, Metabotropic glutamate receptor 1. Kind of data set: Agonist activity at rat mGluR1 expressed in HEK293 cells assessed as Ca2+ mobilization by FLIPR assay. It is filed as functional, cell-based. In short, it runs like this: as §3
Data set [18] relates to Rattus norvegicus. The data set is described as follows: AUC ( 0 to infinity) in Sprague-Dawley rat at 2 mg/kg, po. Format: ADME, organism-based, Plasma. Particulars: in vivo. Also on record: dose 2 mg/kg, route oral, time infinity. Summed up: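 Sprague-Dawley rats (n = 2), cross-over design with 24 h washout between routes; 2 mg/kg oral in 20% hydroxypropyl-β-cyclodextrin in water; plasma AUC0-inf derived from concentration–time profile.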

Data set [19] relates to Rattus norvegicus. Kind of data set: Bioavailability in Sprague-Dawley rat at 1 mg/kg, iv or 2 mg/kg, po. Format: ADME, organism-based. The settings on record: in vivo. Summed up:
as §1

Data set [20] is described as follows: Half life in Sprague-Dawley rat at 1 mg/kg, iv or 2 mg/kg, po. Format: ADME, organism-based. Particulars: in vivo. In short, it runs like this: as §1
Data set [21] can be described thus: Fraction unbound in rat brain. Format: ADME, tissue-based.
The target in data set [22] is T2, Metabotropic glutamate receptor 5. Kind of data set: Displacement of [3H]-ABP688 from human mGluR5 expressed in HEK293 cells after 60 mins by scintillation counting. Format: cell-based.
Data set [23] deals with Liver microsomes. The data set is described as follows: Intrinsic clearance in human liver microsomes. Further details: unit not given here. It is filed as ADME, Microsome.
Data set [24] is described as follows: Cmax in Sprague-Dawley rat at 1 mg/kg, iv or 2 mg/kg, po. Format: ADME, organism-based. The settings on record: in vivo. Summed up:
as §1

Data set [25] has as its system Plasma. The data set is described as follows: Fraction unbound in rat plasma. Format: ADME, cell-free.
The subject of data set [26] is Liver microsomes. Kind of data set: Intrinsic clearance in rat liver microsomes. Format: ADME, Microsome.
A short description of data set [27]: Drug uptake in Sprague-Dawley rat brain at 10 mg/kg, po at 1 hr. Format: ADME, organism-based. Also on record: dose 10 mg/kg, route oral. The settings on record: read-out: Drug uptake.
A short description of data set [28]: Plasma concentration in Sprague-Dawley rat at 10 mg/kg, po at 1 hr. Format: ADME, organism-based. Further details: dose 10 mg/kg, route oral.
Data set [29] can be described thus: Ratio of drug uptake in brain to plasma of Sprague-Dawley rat at 10 mg/kg, po at 1 hr. It is filed as ADME, organism-based. Also on record: dose 10 mg/kg, route oral. Particulars: read-out: BPR.

Consider `O=C(N[C@@H]1CCC[C@@H](NC(=O)c2ccccn2)C1)c1cccc(Cl)c1`, for which the Vd in [1] was 3.4 L/kg. This compound also gave a logD in data set [2] of 3.2. The Kp at 1 h in data set [3] was determined as 0.34. In the data set with Rattus norvegicus [4], this compound had a CL of 85%. Besides, the clearance in data set [5] was 68.3 mL/min/kg. For the same compound, the concentration at 1 h in data set [6] is 500 nM; in [8] it was 170 nM. Besides, the Intrinsic clearance amounted to 9 mL/min in the data set on Liver, 1.1 in the data set on Liver microsomes [23] and 41 mL/min in the data set on Liver microsomes [26]. In addition, the IC50 in [7] is more than 10000 nM; in data set [16], 62 nM. Further, the “Cp(f)” value amounted to 11% with Plasma [9] and 14% in the data set on Plasma [25]. Moreover, the exposure (AUC) came out at 260 ng·h/mL in the data set with Rattus norvegicus [10] and 530 ng·h/mL with Rattus norvegicus [18]. For the same compound, the results for the fraction unbound in data set [11], in [12] and in data set [21] were 0.065, 0.22 and 0.13, respectively. Moreover, the Ratio in data set [13] is reported as 0.67. The time of peak concentration (Tmax) in [14] amounted to 2 h. Moreover, the solubility kinetic at 4 h in [15] was 240 µM (≈ 85.9 µg/mL). Moreover, the EC50 in [17] was more than 10000 nM. Moreover, the bioavailability in the data set with Rattus norvegicus [19] came to 80%. The half-life in data set [20] was 0.6 h. The compound further registered an inhibition constant Ki in [22] of 205 nM. In data set [24], this compound displayed a Cmax of 220 ng/mL.
In the case of `O=C(N[C@H]1CCC[C@]2(CN=C(c3cccc(Cl)c3)O2)C1)c1ccccn1`, the Kp at 1 h in [3] worked out at 1; in data set [29], 0.6. Besides, the concentration at 1 h in data set [6] amounted to 1160 nM; in data set [8], 1160 nM; in [27], 5 nM; in [28], 8 nM. In addition, the results for the Intrinsic clearance in the data set with Liver, in the data set with Liver microsomes [23] and in the data set on Liver microsomes [26] were 8.8 mL/min, 13 and 160 mL/min, respectively. The results for the concentration for half-maximal inhibition (IC50) in data set [7] and in [16] were more than 10000 nM and 115 nM, respectively. For the same compound, the “Cp(f)” value with Plasma [9] came to 0.3%. Moreover, the fraction unbound in data set [12] was 0.005. Besides, the Ratio in [13] is 1.6. For the same compound, the half-maximal effective concentration (EC50) in data set [17] is more than 10000 nM. This compound registered a Ki in [22] of 178 nM.
